ChEMBL document CHEMBL3421617, “Synthesis of selenazolopyridine derivatives with capability to induce apoptosis in human breast carcinoma MCF-7 cells through scavenge of intracellular ROS” (Eur J Med Chem, 2015)
Activity calls are given as the source filed them. The calls are words filed in the database; no cut-off is given here.

Experiments:
MCF7 [1] = assay: Cytotoxicity against human MCF7 cells assessed as cell viability after 72 hrs by MTT assay; format: functional, cell-based; conditions: for IC50: MCF7, 72 h
Procedure, shortened: (§1)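 Cells obtained from ATCC; human normal liver L02 included as the non-cancer line. Cells treated with various concentrations for 72 h. Viability read by MTT assay and IC50 values calculated from the concentration series.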

HepG2 = assay: Cytotoxicity against human HepG2 cells assessed as cell viability after 72 hrs by MTT assay; format: functional, cell-based; conditions: HepG2, 72 h; procedure, shortened: as §1
[2] = Cytotoxicity against human L02 cells assessed as cell viability after 72 hrs by MTT assay; format: cell-based; conditions: L02, 72 h; procedure, shortened: as §1
MCF7 [3] = assay: Cell cycle arrest in human MCF7 cells assessed as cells at Sub-G1 phase at 20 uM by flow cytometry (reference value: 3.3%); format: functional
MCF7 [4] = assay: Cell cycle arrest in human MCF7 cells assessed as cells at G0/G1 phase at 20 uM by flow cytometry (reference value: 41.9%); format: functional
MCF7 [5] = assay: Cell cycle arrest in human MCF7 cells assessed as cells at S phase at 20 uM by flow cytometry (reference value: 16.6%); format: functional
MCF7 [6] = assay: Cell cycle arrest in human MCF7 cells assessed as cells at G2/M phase at 20 uM by flow cytometry (reference value: 41.5%); format: functional
MCF7 [7] = assay: Cell cycle arrest in human MCF7 cells assessed as cells at Sub-G1 phase at 30 uM by flow cytometry (reference value: 3.3%); format: functional
MCF7 [8] = assay: Cell cycle arrest in human MCF7 cells assessed as cells at G0/G1 phase at 30 uM by flow cytometry (reference value: 41.9%); format: functional
MCF7 [9] = assay: Cell cycle arrest in human MCF7 cells assessed as cells at S phase at 30 uM by flow cytometry (reference value: 16.6%); format: functional
MCF7 [10] = assay: Cell cycle arrest in human MCF7 cells assessed as cells at G2/M phase at 30 uM by flow cytometry (reference value: 41.5%); format: functional
MCF7 [11] = assay: Cell cycle arrest in human MCF7 cells assessed as cells at Sub-G1 phase at 40 uM by flow cytometry (reference value: 3.3%); format: functional
MCF7 [12] = assay: Cell cycle arrest in human MCF7 cells assessed as cells at G0/G1 phase at 40 uM by flow cytometry (reference value: 41.9%); format: functional
MCF7 [13] = assay: Cell cycle arrest in human MCF7 cells assessed as cells at S phase at 40 uM by flow cytometry (reference value: 16.6%); format: functional
MCF7 [14] = assay: Cell cycle arrest in human MCF7 cells assessed as cells at G2/M phase at 40 uM by flow cytometry (reference value: 41.5%); format: functional
MCF7 [15] = assay: Cell cycle arrest in human MCF7 cells assessed as cells at Sub-G1 phase by flow cytometry; format: functional, cell-based
MCF7 [16] = assay: Inhibition of intracellular ROS production in human MCF7 cells assessed as decrease in DHE fluorescence intensity after 30 mins; format: functional, cell-based
Procedure, shortened: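 MCF-7 cells loaded with 10 µM DHE in PBS for 30 min, then exposed to different concentrations of compound. Intracellular ROS followed as DHE fluorescence on a microplate reader, excitation 300 nm and emission 610 nm, over 30 min.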

MCF7 [17] = assay: Inhibition of intracellular ROS production in human MCF7 cells assessed as decrease in DHE fluorescence intensity at 80 uM after 30 mins by fluorescence microscopy; format: functional, cell-based
Procedure, shortened: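 Cells loaded with DHE (10 µM) in a culture dish at 37 °C for 30 min, then treated at 80 µM. Imaged at once by fluorescence microscopy, with red DHE fluorescence followed for 30 min.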

[18] = Antioxidant activity assessed as ABTS radical scavenging activity; format: physicochemical; conditions: TDE = time-dependent effect
[19] = Antioxidant activity assessed as DPPH free radical scavenging activity; format: physicochemical; conditions: TDE = time-dependent effect

c1ccc(Nc2nc3cccnc3[se]2)cc1
inhibition (MCF7 [1]): Dose-dependent effect | IC50 (MCF7 [1]): 22.5 µM | IC50 (HepG2): 57.1 µM | IC50 [2]: 164 µM | Activity (MCF7 [3]): 27.1% | Activity (MCF7 [4]): 58.2% | Activity (MCF7 [5]): 34.3% | Activity (MCF7 [6]): 7.5% | Activity (MCF7 [7]): 36.7% | Activity (MCF7 [8]): 50.5% | Activity (MCF7 [9]): 22.3% | Activity (MCF7 [10]): 20.3% | Activity (MCF7 [11]): 58.3% | Activity (MCF7 [12]): 50.8% | Activity (MCF7 [13]): 25.8% | Activity (MCF7 [14]): 13.4% | Activity (MCF7 [15]): Dose-dependent effect | inhibition (MCF7 [16]): Dose-dependent effect | inhibition (MCF7 [17]): Active | Activity [18]: tde | Activity [19]: tde

Brc1ccccc1Nc1nc2cccnc2[se]1
IC50 (MCF7 [1]): 185 µM | IC50 (HepG2): 74.2 µM | IC50 [2]: 169 µM

Clc1ccccc1Nc1nc2cccnc2[se]1
IC50 (MCF7 [1]): 43.3 µM | IC50 (HepG2): 181 µM | IC50 [2]: 84.6 µM

Cc1ccc(Nc2nc3cccnc3[se]2)cc1C
IC50 (MCF7 [1]): 202 µM | IC50 (HepG2): 145 µM | IC50 [2]: 182 µM

Cc1ccc(Nc2nc3cccnc3[se]2)cc1
IC50 (MCF7 [1]): 91.5 µM | IC50 (HepG2): 235 µM | IC50 [2]: 207 µM

Cc1cccc(Nc2nc3cccnc3[se]2)c1
IC50 (MCF7 [1]): 56.4 µM | IC50 (HepG2): 56.7 µM | IC50 [2]: 54.3 µM

Cc1ccccc1Nc1nc2cccnc2[se]1
IC50 (MCF7 [1]): 52.5 µM | IC50 (HepG2): 507 µM | IC50 [2]: 121 µM
